The EternaBench riboswitch data

Test system: MS2 coat protein
Assay: apparent Kd, MS2 coat protein; higher = weaker binding; RNA-MaP array; FMN 200 µM where present
Method in brief: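 Two titrations, one without ligand and one with constant ligand, were run with SNAP-549-labelled MS2 coat protein from 0.7 or 1.5 nM, doubling to 3 µM. The targets were designs transcribed by stalled E. coli RNA polymerase on Illumina sequencing-chip clusters, in 100 mM Tris-HCl pH 7.5, 80 mM KCl, 4 mM MgCl2, BSA, DTT, yeast tRNA and Tween-20. The apparent Kd is the median of filtered per-cluster binding-curve fits, with green signal normalised to red-channel RNA signal and control-cluster median Fmax.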

[1] = designed as: OFF switch for flavin mononucleotide, no ligand
[2] = ligand present: flavin mononucleotide, designed as: OFF switch for flavin mononucleotide
[3] = designed as: ON switch for flavin mononucleotide, no ligand
[4] = ligand present: flavin mononucleotide, designed as: ON switch for flavin mononucleotide

Sequence: GCGAAUUAGUGAGGAUAUACAUAAUUUAAAACUGUAGAAGGCACAAUCCUCAAGACAUGAGGAUCACCCAUGUGGUAUUACGCU
- apparent Kd [1]: 138 nM
- apparent Kd [2]: 861 nM

Sequence: GCGAUGAUCGAGAAGGCCACUACAUGAGGAUCACCCAUGUCGUGGUGUAUUGGAGGAUAUCGAUCGGCGUCUCAUGAGGACAUA
- apparent Kd [1]: 4.65 nM
- apparent Kd [2]: 5.78 nM

Sequence: GCGAUGUCAGGAUAUGUGUAAAGAAUAAAACAAAUAACAACACAGAAGGGACAUGAGGAUCACCCAUGUUACGC
- apparent Kd [1]: 30.1 nM
- apparent Kd [2]: 37.2 nM

Sequence: GCGAUUUAGUAGAAGGUACGAUAUAUAUCAUUGUAAGGAUAUACUUACAUGAGGAUCACCCAUGUUAAGGGUUAUAAUAAUCGC
- apparent Kd [3]: 195 nM
- apparent Kd [4]: 134 nM

Sequence: GCGCAAACGCCAAAAGGCGAAAUUACAUGAGGAUCACCCAUGUAGGAUAUCGAUUGCUUUGCAGUCGAGAAGGACAUGAUGCGC
- apparent Kd [1]: 19.2 nM
- apparent Kd [2]: 23.9 nM

Sequence: GCGGCUCCUGACAUGAGGAUCACCCAUGUUUAAUUAUUAAAUCAGGAUAUCCUCUCGAAACGAGAGGAGAAGGGAUAAGCUGCU
- apparent Kd [3]: 5.6 nM
- apparent Kd [4]: 6.44 nM

Sequence: GCGGGAUGAGUCGUUGGUUCACAUGAGGAUCACCCAUGUAGGGAGGAUAUACAUCUGGUCCCGGAGUAGAAGGCCCUACAUCGG
- apparent Kd [1]: 163 nM
- apparent Kd [2]: 107 nM

Sequence: GCGUAACAUGAGGAUCACCCAUGUACUCGAGAAAUCGAGUGUAGAAGGGUGACCGGUCGUUUGGCACAGGAUAUACACGCUGUG
- apparent Kd [3]: 31.1 nM
- apparent Kd [4]: 14.1 nM

Sequence: GCGUAAUAGAUCCUAUUUAUCUACAUGAGGAUCACCCAUGUGCAGGAUAUGCUAUAAUUUAAUAAGCAGAAGGGCAAUUUCCGC
- apparent Kd [1]: 73.3 nM
- apparent Kd [2]: 159 nM

Sequence: GCGUAUAUAUGUUUUAUUUAACAGUCAGAAGGUGAUAAUACGACAUGAGGAUCACCCAUGUAAUUCAAGGAUAUGAUCUUACGC
- apparent Kd [3]: 117 nM
- apparent Kd [4]: 20.1 nM

Sequence: GCGUAUGAGCAGGAUAUCCGACGGGAAUCCAAAGGAGAAGGGCUCACAUGAGGAUCACCCAUGUGGUCCUAAAC
- apparent Kd [1]: 20.2 nM
- apparent Kd [2]: 101 nM

Sequence: GCGUAUUAGGUGUAGCUAGUCAUUCAAGAAGGGUGAAGAACAUGAGGAUCACCCAUGUAGUUUAUACAGGAUAUUGAUAUACGC
- apparent Kd [3]: 528 nM
- apparent Kd [4]: 235 nM

Sequence: GCGUAUUAGGUGUAGCUAGUCAUUCAAGAAGGGUGAAGAACAUGAGGAUCACCCAUGUUGUUUUUACAGGAUAUUGAUAUACGC
- apparent Kd [3]: 68 nM
- apparent Kd [4]: 8.52 nM

Sequence: GCGUGACAUGAGGAUCACCCAUGUGAGGAUAUCUGGAUAAUUUUUAUUUUAGAUAUCCAGAGAAGGCACAUGCU
- apparent Kd [1]: 63.8 nM
- apparent Kd [2]: 156 nM

Sequence: GCGUGGUUCUAGAAGGUGCUAGCGAUAAGCUAGCAAGGAUAUAGACAUGAGGAUCACCCAUGUCUAAGAGAAAUAGACACACGC
- apparent Kd [1]: 4.56 nM
- apparent Kd [2]: 5.09 nM

Sequence: GCGUGGUUCUAGAAGGUGCUAGCGAUAAGCUAGCAAGGAUAUAGACAUGAGGAUCACCCAUGUCUUAGUGAAAUGGACACACGC
- apparent Kd [2]: 5.09 nM

Sequence: GCGUUGAACGAGAAGGCCACUACAUGAGGAUCACCCAUGUCGUGGAGUAUUGGAGGAUAUCGAUCGGCGUCUCAUGAGGACAUA
- apparent Kd [1]: 5.34 nM
- apparent Kd [2]: 5.62 nM

Sequence: GCGUUUUAUGCAGGAUAUUGUAAUUUAUUACUACAAGAAGGGCAAUACAUGAGGAUCACCCAUGUCAGCAUGGUAUUAAAGUUC
- apparent Kd [1]: 37.6 nM
- apparent Kd [2]: 42.8 nM

Sequence: GCUCGAUGUGCUGAAAACAUGAGGAUCACCCAUGUAAAUGAUCAGGAUAUUUACGUGCUUUAUGUAGAGAAGGGAUCAUCGAGC
- apparent Kd [3]: 260 nM
- apparent Kd [4]: 78.3 nM

Sequence: GCUCUCGGAGGAUAUGUGCCGAGUGACAUGAGGAUCACCCAUGUAUUUCUCCUGUAAUCUACAGAAGGCCGAGGCG
- apparent Kd [1]: 161 nM
- apparent Kd [2]: 23.9 nM

Sequence: GCUGCAUAGGCAGGAUAUGCAACAAUUAGAAUAAAAUAUAACUAAUUGACAUGAGGAUCACCCAUGUAGAAGGGCCUGUGCAGU
- apparent Kd [1]: 21.1 nM
- apparent Kd [2]: 19.6 nM

Sequence: GCUGCAUAGGCAGGAUAUGCAAUAAUUCGAAUAGAAUAUAACGAAUUAACAUGAGGAUCACCCAUGUAGAAGGGCCUGUGCAGU
- apparent Kd [1]: 5.76 nM
- apparent Kd [2]: 5.58 nM

Sequence: GCUGGACGAGGAUAUGCAAUCGUGCUUCGGCACGUAAGAUCACAUGAGGAUCACCCAUGUAGAAGGUGUCCAGC
- apparent Kd [1]: 17.9 nM
- apparent Kd [2]: 30.2 nM
